In ChEMBL document CHEMBL3352559, “Synthesis and pharmacological investigation of aralkyl diamine derivatives as potential triple reuptake inhibitors” (Eur J Med Chem, 2014):

How the values were obtained:
[1] = target: 5-hydroxytryptamine receptor 6 (Homo sapiens) (UniProt P50406); experiment: Displacement of [3H]LSD from human 5-HT6 receptor at 10 uM relative to control
Summary of the method: (§1)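 Outsourced CNS panel of 55 receptor binding assays run by Cerep. Compound tested at 10 μM, the default primary-binding concentration, with inhibition expressed relative to control. Inhibition above 50% taken as a significant effect.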

[2] = target: Vasoactive intestinal polypeptide receptor 1 (Homo sapiens) (UniProt P32241); experiment: Displacement of [125I]VIP from human VPAC1 receptor at 10 uM relative to control; summary of the method: as §1
[3] = target: Beta-2 adrenergic receptor (Homo sapiens) (UniProt P07550); experiment: Displacement of [3H]CGP-12177 from human beta2-adrenergic receptor at 10 uM relative to control; summary of the method: as §1
[4] = target: 5-hydroxytryptamine receptor 2A (Homo sapiens) (UniProt P28223); experiment: Displacement of [3H]ketanserin from human 5-HT2A receptor at 10 uM relative to control
Summary of the method: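 Outsourced CNS receptor panel (55 binding assays); compound tested at 10 μM in primary radioligand binding; specific binding inhibition expressed relative to control, with >50% inhibition taken as a significant effect.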

[5] = tested on: Salmonella typhimurium; experiment: Mutagenic activity in Salmonella typhimurium TA100 assessed as number of reversion mutation at 10 ug/plate; assay type: toxicity, organism-based; conditions: salmonella enterica subsp. enterica serovar typhimurium
Summary of the method: (§2)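 Ames reversion test in Salmonella typhimurium TA98 and TA100, with and without rat liver S9 metabolic activation. Compound was dissolved in DMSO and added at 3–5000 μg/plate. Each dose, vehicle and positive control was plated in triplicate, and revertant colonies were counted.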

[6] = target: Histamine H1 receptor (Homo sapiens) (UniProt P35367); experiment: Displacement of [3H]Pyrilamine from human histamine H1 receptor at 10 uM relative to control; summary of the method: as §1
[7] = tested on: Salmonella typhimurium; experiment: Mutagenic activity in Salmonella typhimurium TA98 assessed as number of reversion mutation at 10 ug/plate; assay type: toxicity, organism-based; conditions: salmonella enterica subsp. enterica serovar typhimurium; summary of the method: as §2
[8] = tested on: Rattus norvegicus; experiment: Antidepressant activity in rat assessed as reduction in immobility time at 20 mg/kg, po by forced swimming test relative to control; assay type: functional
Summary of the method: (§3)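 Male rats dosed orally at 5, 10 or 20 mg/kg alongside vehicle and venlafaxine 30 mg/kg PO groups. 1 h post-dose, each rat placed in a glass cylinder (40 cm × 18 cm) holding 15 cm of 25 ± 1 °C water. Immobility time recorded over a 6 min trial; significant main effects followed by post hoc Fisher's test.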

[9] = tested on: Rattus norvegicus; experiment: Antidepressant activity in po dosed rat assessed as reduction in immobility time by forced swimming test; assay type: functional, organism-based; summary of the method: as §3
[10] = Acute toxicity in KM mouse assessed as survival at 150 mg/kg, po up to 14 days (reference value: 100%); assay type: organism-based; design: dose 150 mg/kg, route oral; conditions: in vivo

Sequence of 5-hydroxytryptamine receptor 6 (Homo sapiens) (P50406 whole entry): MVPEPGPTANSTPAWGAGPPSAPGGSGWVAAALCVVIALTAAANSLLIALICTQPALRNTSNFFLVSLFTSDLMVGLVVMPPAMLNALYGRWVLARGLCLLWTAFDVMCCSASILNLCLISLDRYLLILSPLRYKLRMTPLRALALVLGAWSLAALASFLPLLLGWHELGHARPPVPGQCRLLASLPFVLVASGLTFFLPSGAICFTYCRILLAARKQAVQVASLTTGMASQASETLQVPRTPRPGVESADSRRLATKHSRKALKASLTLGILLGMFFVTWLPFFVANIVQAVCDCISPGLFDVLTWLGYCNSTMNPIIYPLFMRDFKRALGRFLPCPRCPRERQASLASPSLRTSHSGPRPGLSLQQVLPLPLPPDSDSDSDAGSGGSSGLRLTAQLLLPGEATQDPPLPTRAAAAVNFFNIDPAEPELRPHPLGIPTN
Sequence of Vasoactive intestinal polypeptide receptor 1 (Homo sapiens) (P32241 whole entry): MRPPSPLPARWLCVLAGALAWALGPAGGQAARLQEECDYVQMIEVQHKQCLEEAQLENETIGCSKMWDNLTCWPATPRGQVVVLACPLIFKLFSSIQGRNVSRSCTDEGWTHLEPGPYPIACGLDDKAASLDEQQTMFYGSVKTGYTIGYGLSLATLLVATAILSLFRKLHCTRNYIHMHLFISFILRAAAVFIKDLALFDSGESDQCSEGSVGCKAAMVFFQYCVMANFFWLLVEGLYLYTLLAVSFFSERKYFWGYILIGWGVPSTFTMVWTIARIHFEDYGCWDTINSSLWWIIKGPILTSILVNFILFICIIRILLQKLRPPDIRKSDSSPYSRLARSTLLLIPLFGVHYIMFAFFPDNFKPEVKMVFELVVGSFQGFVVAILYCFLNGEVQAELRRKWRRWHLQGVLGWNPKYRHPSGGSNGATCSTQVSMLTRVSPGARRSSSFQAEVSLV
Sequence of 5-hydroxytryptamine receptor 2A (Homo sapiens) (P28223 whole entry): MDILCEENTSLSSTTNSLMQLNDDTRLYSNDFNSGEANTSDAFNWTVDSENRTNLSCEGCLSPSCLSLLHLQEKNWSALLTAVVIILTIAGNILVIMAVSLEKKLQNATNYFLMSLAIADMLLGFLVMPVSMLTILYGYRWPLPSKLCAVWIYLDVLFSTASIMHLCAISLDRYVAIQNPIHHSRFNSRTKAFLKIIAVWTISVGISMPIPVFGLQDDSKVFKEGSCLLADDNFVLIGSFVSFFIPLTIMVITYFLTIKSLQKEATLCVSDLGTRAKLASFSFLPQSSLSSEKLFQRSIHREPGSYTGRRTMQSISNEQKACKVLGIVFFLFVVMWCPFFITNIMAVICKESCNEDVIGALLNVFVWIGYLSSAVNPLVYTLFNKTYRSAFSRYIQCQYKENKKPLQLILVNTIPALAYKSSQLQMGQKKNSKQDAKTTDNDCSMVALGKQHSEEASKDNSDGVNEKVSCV
Sequence of Histamine H1 receptor (Homo sapiens) (P35367 whole entry): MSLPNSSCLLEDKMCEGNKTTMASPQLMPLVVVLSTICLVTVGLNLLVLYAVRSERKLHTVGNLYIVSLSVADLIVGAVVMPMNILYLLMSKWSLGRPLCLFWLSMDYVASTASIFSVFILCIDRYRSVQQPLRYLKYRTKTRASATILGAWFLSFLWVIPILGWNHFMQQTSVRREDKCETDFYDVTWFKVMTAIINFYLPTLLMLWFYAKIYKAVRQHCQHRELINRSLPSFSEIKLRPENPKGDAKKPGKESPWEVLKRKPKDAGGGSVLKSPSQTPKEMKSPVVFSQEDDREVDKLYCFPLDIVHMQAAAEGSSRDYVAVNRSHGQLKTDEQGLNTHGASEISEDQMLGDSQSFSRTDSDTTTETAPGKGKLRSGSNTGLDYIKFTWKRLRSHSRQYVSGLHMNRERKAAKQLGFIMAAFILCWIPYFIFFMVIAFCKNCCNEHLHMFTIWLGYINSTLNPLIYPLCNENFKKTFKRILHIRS
Sequence of Beta-2 adrenergic receptor (Homo sapiens) (P07550 whole entry, looked up): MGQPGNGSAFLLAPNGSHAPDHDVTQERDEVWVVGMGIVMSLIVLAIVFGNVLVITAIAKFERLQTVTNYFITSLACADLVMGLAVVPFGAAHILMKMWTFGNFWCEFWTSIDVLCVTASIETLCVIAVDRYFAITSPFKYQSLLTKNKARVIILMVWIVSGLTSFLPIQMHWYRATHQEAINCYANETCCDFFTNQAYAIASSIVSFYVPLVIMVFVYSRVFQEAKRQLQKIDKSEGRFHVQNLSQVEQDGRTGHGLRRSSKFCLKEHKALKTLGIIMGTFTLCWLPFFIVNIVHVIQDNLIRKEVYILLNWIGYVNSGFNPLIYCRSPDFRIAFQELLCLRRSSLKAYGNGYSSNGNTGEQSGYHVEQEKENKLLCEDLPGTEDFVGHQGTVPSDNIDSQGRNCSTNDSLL

Molecule `CN(C)CCC(c1ccc(Cl)c(Cl)c1)N1CCOCC1` (stereo not given) has an inhibition [1] of 2.4%, an inhibition [2] of 2.2% and an inhibition [3] of 4.9%. The inhibition [4] was 32.1%, the Activity [5] was 75 and the inhibition [6] was 22.7%. For the same molecule, the Activity [7] was 32, the inhibition in vivo at 20 mg/kg [8] was 66% and the inhibition [9] was “Dose-dependent effect”. For the same molecule, the survival at 336 h [10] was 100%.
